# Assay results taken from ChEMBL document CHEMBL2311282, “Asymmetric synthesis and anti-protozoal activity of the 8,4'-oxyneolignans virolin, surinamensin and analogues” (Eur J Med Chem, 2013).
# Assays:
# [1] = Toxicity against rat L6 cells after 72 hrs by Alamar blue assay; type: cell-based
# In short: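 Cytotoxicity was measured on the L6 rat skeletal myoblast cell line, with podophyllotoxin as the positive control.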
# Leishmania donovani = assay: Anti-protozoal activity against Leishmania donovani MHOM-ET-67/L82 amastigotes after 72 hrs by Alamar blue assay; type: functional, organism-based; details: MHOM-ET-67/L82, 72 h
# Plasmodium falciparum = assay: Anti-protozoal activity against Plasmodium falciparum K1 IEF stage after 72 hrs by [3H]hypoxanthine incorporation assay; type: functional, organism-based
# In short: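 P. falciparum K1 strain was tested at the IEF stage, with chloroquine as the positive control.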
IC50 (Plasmodium falciparum),Structure (SMILES),IC50 at 72 h [1],IC50 (Leishmania donovani)
4.31 µg/mL,COc1ccc([C@H](O)[C@@H](C)Oc2ccc(Br)cc2OC)cc1,13.5 µg/mL,4.79 µg/mL
2.5 µg/mL,COc1ccc([C@@H](O)[C@@H](C)Oc2ccc(Br)cc2OC)cc1OC,20.9 µg/mL,10.8 µg/mL
8.47 µg/mL,COc1cc(Br)ccc1O[C@H](C)[C@@H](O)c1cc(OC)c(OC)c(OC)c1,20.3 µg/mL,11.3 µg/mL
3.12 µg/mL,COc1ccc(C(=O)[C@@H](C)Oc2ccc(Br)cc2OC)cc1OC,41.6 µg/mL,12.1 µg/mL
49.3 µg/mL,COCO[C@H](c1ccc(OC)c(OC)c1)[C@@H](C)Oc1ccc(Br)cc1OC,50.6 µg/mL,60.3 µg/mL
47.3 µg/mL,C/C=C/c1ccc(O[C@H](C)[C@@H](OCOC)c2ccccc2)c(OC)c1,52.3 µg/mL,52.5 µg/mL
1.71 µg/mL,C/C=C/c1ccc(O[C@H](C)[C@@H](O)c2ccc(OC)c(OC)c2)c(OC)c1,13.2 µg/mL,10.6 µg/mL

# Second part, the molecule before the results:
Structure (SMILES),IC50 (Plasmodium falciparum),IC50 at 72 h [1],IC50 (Leishmania donovani)
COc1cc(Br)ccc1O[C@H](C)[C@H](O)c1ccc2c(c1)OCO2,10.8 µg/mL,48.2 µg/mL,9.2 µg/mL
C/C=C/c1ccc(O[C@H](C)[C@@H](O)c2ccccc2)c(OC)c1,3.23 µg/mL,11.9 µg/mL,2.29 µg/mL
C/C=C/c1ccc(O[C@H](C)[C@@H](O)c2ccc(OC)cc2)c(OC)c1,1.33 µg/mL,15.5 µg/mL,5.54 µg/mL
C/C=C/c1ccc(O[C@H](C)[C@@H](O)c2ccc3c(c2)OCO3)c(OC)c1,4.59 µg/mL,15.3 µg/mL,6.82 µg/mL
C/C=C/c1ccc(O[C@H](C)[C@H](O)c2ccc3c(c2)OCO3)c(OC)c1,1.73 µg/mL,14.7 µg/mL,10.2 µg/mL
COc1cc(-c2ccccc2)ccc1O[C@H](C)[C@@H](O)c1ccccc1,5.99 µg/mL,11.2 µg/mL,2.48 µg/mL
CCN(CC)CCCC(C)Nc1ccnc2cc(Cl)ccc12 (stereo unspecified) [CHLOROQUINE],0.54 µg/mL,–,–
CCCCCCCCCCCCCCCCOP(=O)([O-])OCC[N+](C)(C)C [MILTEFOSINE],–,–,0.144 µg/mL
